According to BindingDB's records for doi:10.1021/jm00031a021 (Tap Pharmaceuticals, 1994):
Where a SMILES comes first, the peptide text is derived from it. [ ]: non-standard residue; d: D form. The star is where a group is joined. Propanoyl(3-(4-F-phenyl)) = O=C(CCc1ccc(F)cc1)*; Propanoyl(3-(4-Cl-Ph)) = O=C(CCc1ccc(Cl)cc1)*; dPhe(4-Cl) = N[C@H](Cc1ccc(Cl)cc1)C(=O)O; d1Nal = N[C@H](Cc1cccc2ccccc12)C(=O)O; d2Nal = N[C@H](Cc1ccc2ccccc2c1)C(=O)O; Lys(iPr) = CC(C)NCCCC[C@H](N)C(=O)O; NMeY = CN[C@@H](Cc1ccc(O)cc1)C(=O)O; d3Pal = N[C@H](Cc1cccnc1)C(=O)O; pGlu = O=C1CC[C@@H](C(=O)O)N1; Nicotinoyl = O=C(c1cccnc1)*; X1 = O=C(Cc1ccc(O)cc1)*

What follows are compounds tested against T1, Gonadotropin-releasing hormone receptor (Rattus norvegicus, UniProt P30969) (assay: Inhibition of the in vitro binding of [125I]-labeled leuprolide to the rat pituitary luteinizing hormone releasing hormone (LHRH) receptor.).
T1 sequence (P30969 whole entry): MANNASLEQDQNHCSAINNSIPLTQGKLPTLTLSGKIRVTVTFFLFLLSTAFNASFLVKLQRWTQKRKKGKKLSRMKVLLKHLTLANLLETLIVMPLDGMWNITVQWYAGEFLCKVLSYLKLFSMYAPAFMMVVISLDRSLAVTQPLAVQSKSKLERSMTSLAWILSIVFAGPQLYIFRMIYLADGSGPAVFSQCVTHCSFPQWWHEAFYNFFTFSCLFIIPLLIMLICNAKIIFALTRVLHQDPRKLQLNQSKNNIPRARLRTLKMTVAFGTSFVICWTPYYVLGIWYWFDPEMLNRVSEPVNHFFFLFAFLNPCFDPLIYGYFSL
Procedure, shortened: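 Rat pituitary LHRH receptor binding with 125I-labeled leuprolide as radioligand. pKI is the negative log of the analogue concentration inhibiting 50% of tracer binding. Compounds tested as TFA salts.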
With `CCNC(=O)[C@@H]1CCCN1C(=O)[C@H](CCCN=C(N)N)NC(=O)[C@H](CC(C)C)NC(=O)[C@@H](Cc1c[nH]c2ccccc12)NC(=O)[C@H](Cc1ccc(O)cc1)NC(=O)[C@H](CO)NC(=O)[C@H](Cc1c[nH]c2ccccc12)NC(=O)CCc1ccc(F)c(F)c1` the Ki was 0.052 nM. Compound `CCNC(=O)[C@H]1CCCN1C(=O)[C@H](CCCN=C(N)N)NC(=O)[C@H](CC(C)C)NC(=O)[C@@H](Cc1c[nH]c2ccccc12)NC(=O)[C@H](Cc1ccc(O)cc1)NC(=O)[C@H](CO)NC(=O)C(Cc1cccc2ccccc12)NC(=O)CCc1ccc(F)cc1` (stereo not given in full) has a Ki of 0.017 nM. In the case of `CCNC(=O)[C@@H]1CCCN1C(=O)[C@H](CCCN=C(N)N)NC(=O)[C@H](CC(C)C)NC(=O)[C@@H](Cc1c[nH]c2ccccc12)NC(=O)[C@H](Cc1ccc(O)cc1)NC(=O)[C@H](CO)NC(=O)[C@H](Cc1c[nH]c2ccccc12)NC(=O)Cc1ccc(O)cc1` (X1-WSY[dW]LRP-NHEt), the Ki is reported as 0.813 nM. With `CCNC(=O)[C@@H]1CCCN1C(=O)[C@H](CCCN=C(N)N)NC(=O)[C@H](CC(C)C)NC(=O)[C@@H](Cc1c[nH]c2ccccc12)NC(=O)[C@H](Cc1ccc(O)cc1)NC(=O)[C@H](CO)NC(=O)[C@H](Cc1c[nH]c2ccccc12)NC(=O)Cc1ccc(C(F)(F)F)cc1` the Ki was 0.646 nM. Work on `CCNC(=O)[C@H]1CCCN1C(=O)[C@H](CCCN=C(N)N)NC(=O)[C@H](CC(C)C)NC(=O)[C@@H](Cc1c[nH]c2ccccc12)NC(=O)[C@H](Cc1ccc(O)cc1)NC(=O)[C@H](CO)N(C)C(=O)[C@H](Cc1c[nH]c2ccccc12)NC(=O)CCc1ccc(F)cc1` yielded a Ki of 0.135 nM. Compound `CC(C)C[C@H](NC(=O)[C@@H](CCCCNC(=O)c1cccnc1)NC(=O)[C@H](Cc1ccc(O)cc1)N(C)C(=O)[C@H](CO)NC(=O)[C@@H](Cc1cccc2ccccc12)NC(=O)CCc1ccc(F)cc1)C(=O)N[C@@H](CCCCNC(C)C)C(=O)N1CCC[C@H]1C(=O)N[C@H](C)C(N)=O` ({Propanoyl(3-(4-F-phenyl))}-[d1Nal]S[NMeY][dK](Nicotinoyl)L[Lys(iPr)]P[dA]-NH2) has a Ki of 0.02 nM. For `CCNC(=O)[C@H]1CCCN1C(=O)[C@H](CCCN=C(N)N)NC(=O)[C@H](CC(C)C)NC(=O)[C@@H](CCCCNC(=O)c1cccnc1)NC(=O)[C@H](Cc1ccc(O)cc1)N(C)C(=O)[C@H](CO)NC(=O)[C@H](Cc1c[nH]c2ccccc12)NC(=O)CCc1ccc(Cl)cc1`, the Ki was 0.02 nM. With `CCNC(=O)[C@@H]1CCCN1C(=O)[C@H](CCCN=C(N)N)NC(=O)[C@H](CC(C)C)NC(=O)[C@@H](Cc1c[nH]c2ccccc12)NC(=O)[C@H](Cc1ccc(O)cc1)NC(=O)[C@H](CO)NC(=O)[C@H](Cc1c[nH]c2ccccc12)NC(=O)CCc1ccc(C(F)(F)F)cc1` the Ki was 0.275 nM. `CCNC(=O)[C@@H]1CCCN1C(=O)[C@H](CCCN=C(N)N)NC(=O)[C@H](CC(C)C)NC(=O)[C@@H](Cc1c[nH]c2ccccc12)NC(=O)[C@H](Cc1ccc(O)cc1)NC(=O)[C@H](CO)NC(=O)[C@H](Cc1ccc(O)cc1)NC(=O)CCc1ccc(Cl)cc1` ({Propanoyl(3-(4-Cl-Ph))}-YSY[dW]LRP-NHEt) was tested, and the Ki was 0.076 nM. With `CCNC(=O)[C@H]1CCCN1C(=O)[C@H](CCCN=C(N)N)NC(=O)[C@H](CC(C)C)NC(=O)[C@@H](Cc1ccc(Cl)cc1)NC(=O)[C@H](Cc1ccc(O)cc1)NC(=O)[C@H](CO)NC(=O)[C@H](Cc1c[nH]c2ccccc12)NC(=O)CCc1ccc(F)cc1` the Ki was 0.018 nM. `CCNC(=O)[C@H]1CCCN1C(=O)[C@H](CCCN=C(N)N)NC(=O)[C@H](CC(C)C)NC(=O)[C@@H](Cc1c[nH]c2ccccc12)NC(=O)[C@H](Cc1ccc(O)cc1)NC(=O)[C@H](CO)NC(=O)[C@H](Cc1c[nH]c2ccccc12)NC(=O)[C@@H](N)Cc1ccccc1` showed a Ki of 83.2 nM. Compound `CCNC(=O)[C@H]1CCCN1C(=O)[C@H](CCCN=C(N)N)NC(=O)[C@H](CC(C)C)NC(=O)[C@@H](Cc1c[nH]c2ccccc12)NC(=O)[C@H](Cc1ccc(O)cc1)NC(=O)[C@H](CO)NC(=O)[C@@H]1CCCN1C(=O)CCc1ccc(F)cc1` has a Ki of 0.012 nM. `CC(C)C[C@H](NC(=O)[C@@H](CCCCNC(=O)c1cccnc1)NC(=O)[C@H](Cc1ccc(O)cc1)N(C)C(=O)[C@H](CO)NC(=O)[C@H](Cc1cccc2ccccc12)NC(=O)CCc1ccc(F)cc1)C(=O)N[C@@H](CCCCNC(C)C)C(=O)N1CCC[C@@H]1C(=O)O` was tested, and the Ki was 0.537 nM. Work on `CCNC(=O)[C@@H]1CCCN1C(=O)[C@H](CCCN=C(N)N)NC(=O)[C@H](CC(C)C)NC(=O)[C@@H](Cc1c[nH]c2ccccc12)NC(=O)[C@H](Cc1ccc(O)cc1)NC(=O)[C@H](CO)NC(=O)[C@H](Cc1c[nH]c2ccccc12)NC(=O)Cc1ccccc1` yielded a Ki of 0.832 nM. `CCNC(=O)[C@H]1CCCN1C(=O)[C@H](CCCN=C(N)N)NC(=O)[C@H](CC(C)C)NC(=O)[C@@H](CCCCNC(=O)c1cccnc1)NC(=O)[C@H](Cc1ccc(O)cc1)N(C)C(=O)[C@H](CO)NC(=O)[C@H](Cc1c[nH]c2ccccc12)NC(=O)CCc1ccc(F)cc1F` showed a Ki of 0.02 nM. `CC(C)C[C@H](NC(=O)[C@@H](CCCCNC(=O)c1cccnc1)NC(=O)[C@H](Cc1ccc(O)cc1)N(C)C(=O)[C@H](CO)NC(=O)[C@H](Cc1cccc2ccccc12)NC(=O)CCc1ccc(F)cc1)C(=O)N[C@@H](CCCCNC(C)C)C(=O)N1CCC[C@@H]1C(N)=O` showed a Ki of 0.016 nM. For `CCNC(=O)[C@H]1CCCN1C(=O)[C@H](CCCN=C(N)N)NC(=O)[C@H](CC(C)C)NC(=O)[C@@H](Cc1c[nH]c2ccccc12)NC(=O)[C@H](Cc1ccc(O)cc1)N(C)C(=O)[C@H](CO)NC(=O)[C@H](Cc1c[nH]c2ccccc12)NC(=O)CCc1ccc(F)cc1F`, the Ki was 0.039 nM. `CCNC(=O)[C@@H]1CCCN1C(=O)[C@H](CCCN=C(N)N)NC(=O)[C@H](CC(C)C)NC(=O)[C@@H](Cc1c[nH]c2ccccc12)NC(=O)[C@H](Cc1ccc(O)cc1)NC(=O)[C@H](CO)NC(=O)[C@@H](Cc1c[nH]c2ccccc12)NC(=O)c1cc2ccccc2[nH]1` showed a Ki of 0.076 nM. Compound `CCNC(=O)[C@H]1CCCN1C(=O)[C@H](CCCN=C(N)N)NC(=O)[C@H](CC(C)C)NC(=O)[C@@H](Cc1c[nH]c2ccccc12)NC(=O)[C@H](Cc1ccc(O)cc1)N(C)C(=O)[C@H](CO)NC(=O)[C@H](Cc1c[nH]c2ccccc12)NC(=O)CCc1ccc(F)cc1` has a Ki of 0.033 nM. `CCNC(=O)[C@@H]1CCCN1C(=O)[C@H](CCCN=C(N)N)NC(=O)[C@H](CC(C)C)NC(=O)[C@@H](Cc1c[nH]c2ccccc12)NC(=O)[C@H](Cc1ccc(O)cc1)NC(=O)[C@H](CO)NC(=O)[C@@H](Cc1ccc(O)cc1)NC(=O)CCc1ccc(Cl)cc1` ({Propanoyl(3-(4-Cl-Ph))}-[dY]SY[dW]LRP-NHEt) was tested, and the Ki was 0.018 nM. `CCNC(=O)[C@H]1CCCN1C(=O)[C@H](CCCN=C(N)N)NC(=O)[C@H](CC(C)C)NC(=O)[C@@H](CCCCNC(=O)c1cccnc1)NC(=O)[C@H](Cc1ccc(O)cc1)N(C)C(=O)[C@H](CO)NC(=O)[C@H](Cc1c[nH]c2ccccc12)NC(=O)CCc1ccc(F)cc1` was tested, and the Ki was 0.017 nM. `CCNC(=O)[C@H]1CCCN1C(=O)[C@H](CCCCNC(C)C)NC(=O)[C@H](CC(C)C)NC(=O)[C@@H](CCCCNC(=O)c1cccnc1)NC(=O)[C@H](Cc1ccc(O)cc1)N(C)C(=O)[C@H](CO)NC(=O)[C@H](Cc1cccc2ccccc12)NC(=O)CCc1ccc(F)cc1` was tested, and the Ki was 0.002 nM. With `CCNC(=O)[C@@H]1CCCN1C(=O)[C@H](CCCN=C(N)N)NC(=O)[C@H](CC(C)C)NC(=O)[C@@H](Cc1c[nH]c2ccccc12)NC(=O)[C@H](Cc1ccc(O)cc1)NC(=O)[C@H](CO)NC(=O)[C@H](Cc1ccc(O)cc1)NC(=O)CCc1ccc(F)cc1` the Ki was 0.022 nM. `CCNC(=O)[C@H]1CCCN1C(=O)[C@H](CCCN=C(N)N)NC(=O)[C@H](CC(C)C)NC(=O)[C@@H](Cc1c[nH]c2ccccc12)NC(=O)[C@H](Cc1ccc(O)cc1)NC(=O)[C@@H]1CC(O)CN1C(=O)[C@H](Cc1c[nH]c2ccccc12)NC(=O)CCc1ccc(F)cc1` (stereo not given in full) was tested, and the Ki was 1.29 nM. Compound `CCNC(=O)[C@H]1CCCN1C(=O)[C@H](CCCN=C(N)N)NC(=O)[C@H](CC(C)C)NC(=O)[C@@H](CCCCNC(=O)c1cccnc1)NC(=O)[C@H](Cc1ccc(O)cc1)NC(=O)[C@H](CO)NC(=O)[C@H](Cc1c[nH]c2ccccc12)NC(=O)CCc1ccc(F)cc1` has a Ki of 0.023 nM. With `CCNC(=O)[C@@H]1CCCN1C(=O)[C@H](CCCN=C(N)N)NC(=O)[C@H](CC(C)C)NC(=O)[C@@H](Cc1c[nH]c2ccccc12)NC(=O)[C@H](Cc1ccc(O)cc1)NC(=O)[C@H](CO)NC(=O)[C@H](Cc1c[nH]c2ccccc12)NC(=O)c1cc2ccccc2[nH]1` the Ki was 17 nM. With `CCNC(=O)[C@@H]1CCCN1C(=O)[C@H](CCCN=C(N)N)NC(=O)[C@H](CC(C)C)NC(=O)[C@@H](Cc1c[nH]c2ccccc12)NC(=O)[C@H](Cc1ccc(O)cc1)NC(=O)[C@H](CO)NC(=O)[C@H](Cc1c[nH]c2ccccc12)NC(=O)[C@H](Cc1ccccc1)NC(=O)[C@@H]1CCC(=O)N1` ([pGlu]FWSY[dW]LRP-NHEt) the Ki was 0.025 nM. `CC(=O)N[C@H](Cc1ccc2ccccc2c1)C(=O)N[C@H](Cc1ccc(Cl)cc1)C(=O)N[C@H](Cc1cccnc1)C(=O)N[C@@H](CO)C(=O)N(C)[C@@H](Cc1ccc(O)cc1)C(=O)N[C@H](CCCCNC(=O)c1cccnc1)C(=O)N[C@@H](CC(C)C)C(=O)N[C@@H](CCCCNC(C)C)C(=O)N1CCC[C@H]1C(=O)N[C@H](C)C(N)=O` (Ac-[d2Nal][dPhe(4-Cl)][d3Pal]S[NMeY][dK](Nicotinoyl)L[Lys(iPr)]P[dA]-NH2) was tested, and the Ki was 0.032 nM. `CCNC(=O)[C@@H]1CCCN1C(=O)[C@H](CCCN=C(N)N)NC(=O)[C@H](CC(C)C)NC(=O)[C@@H](Cc1c[nH]c2ccccc12)NC(=O)[C@H](Cc1ccc(O)cc1)NC(=O)[C@H](CO)NC(=O)[C@H](Cc1c[nH]c2ccccc12)NC(=O)c1cc2cc(F)ccc2[nH]1` gave a Ki of 12.3 nM. `CCNC(=O)[C@H]1CCCN1C(=O)[C@H](CCCN=C(N)N)NC(=O)[C@H](CC(C)C)NC(=O)[C@@H](Cc1c[nH]c2ccccc12)NC(=O)[C@H](Cc1ccc(O)cc1)N(C)C(=O)[C@H](CO)NC(=O)[C@H](Cc1c[nH]c2ccccc12)NC(=O)CCc1ccc(Cl)cc1` showed a Ki of 0.071 nM.
